Experimental findings from ChEMBL document CHEMBL2086229, “Synthesis and biological activities of 4-substituted pyrrolo[2,3-a]carbazole Pim kinase inhibitors” (Eur J Med Chem, 2012) are described below.

Calls of active or inactive are those of the source. The rule behind the calls is not given here.

Experiment [1] concerns PC-3. The experiment is described as follows: Antiproliferative activity against human PC3 cells assessed as growth inhibition at 10 uM after 48 hrs by resazurin reduction test. The format is functional, cell-based. The method in brief: (§1)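 PA1 and PC3 cells seeded at 5 × 10³ per well, adhered 16 h, then exposed 48 h continuously to a single drug concentration (1 or 10 μM) from 20 mM DMSO stock. Growth read by resazurin reduction (25 μg/mL, 1 h, 37 °C), fluorescence ex 530/em 590 nm, as survival relative to control wells after blank subtraction.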
Background: Alamar Blue is a resazurin reagent that responds to reducing activity.

Experiment [2] has as its target T1, Serine/threonine-protein kinase pim-1 (Homo sapiens, UniProt P11309). The experiment is described as follows: Inhibition of human Pim1 using RSRHSSYPAGT as substrate assessed as residual activity at 1 uM.
Target sequence in this assay (P11309 whole entry, looked up): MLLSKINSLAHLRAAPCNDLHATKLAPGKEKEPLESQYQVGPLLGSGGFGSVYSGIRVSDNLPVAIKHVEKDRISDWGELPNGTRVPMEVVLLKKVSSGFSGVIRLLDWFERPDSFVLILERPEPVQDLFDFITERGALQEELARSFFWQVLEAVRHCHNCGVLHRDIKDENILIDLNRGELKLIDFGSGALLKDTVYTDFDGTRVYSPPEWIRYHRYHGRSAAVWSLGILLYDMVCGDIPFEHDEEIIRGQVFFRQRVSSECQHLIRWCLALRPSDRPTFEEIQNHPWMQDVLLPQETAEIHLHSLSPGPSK
The test system of experiment [3] is PC-3. The experiment is described as follows: Antiproliferative activity against human PC3 cells assessed as growth inhibition at 1 uM after 48 hrs by resazurin reduction test. The format is functional, cell-based. The essentials:
as §1

The subject of experiment [4] is PA-1. Nature of the experiment: Antiproliferative activity against human PA1 cells assessed as growth inhibition at 1 uM after 48 hrs by resazurin reduction test. The format is functional, cell-based. The essentials: as §1
Experiment [5] deals with T2, Serine/threonine-protein kinase pim-3 (Homo sapiens, UniProt Q86V86). Nature of the experiment: Inhibition of human Pim3 using RSRHSSYPAGT as substrate assessed as residual activity at 1 uM.
Experiment [6] relates to PA-1. Nature of the experiment: Antiproliferative activity against human PA1 cells assessed as growth inhibition at 10 uM after 48 hrs by resazurin reduction test. It counts as functional, cell-based. The essentials:
as §1

Experiment [7] has as its target T1, Serine/threonine-protein kinase pim-1. The experiment is described as follows: Inhibition of human Pim1 using RSRHSSYPAGT as substrate assessed as residual activity at 10 uM.
Target sequence in this assay (P11309 whole entry, looked up): as the sequence (P11309 whole entry, looked up) above
Experiment [8] addresses Serine/threonine-protein kinase pim-2 (Homo sapiens) (UniProt Q9P1W9). The experiment is described as follows: Inhibition of human Pim2 using RSRHSSYPAGT as substrate assessed as residual activity at 10 uM.
The target is the same in experiment [9]. The experiment is described as follows: Inhibition of human Pim2 using RSRHSSYPAGT as substrate assessed as residual activity at 1 uM.
Experiment [10] deals with T2, Serine/threonine-protein kinase pim-3. Nature of the experiment: Inhibition of human Pim3 using RSRHSSYPAGT as substrate assessed as residual activity at 10 uM.
Experiment [11] can be described thus: Antiproliferative activity against human fibroblasts after 48 hrs by resazurin reduction test. The conditions noted are these: Fibroblast. It counts as cell-based. The essentials:
(§2)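 Cells kept as monolayers in Glutamax MEM with Earle's salts, 10% fetal calf serum, sodium pyruvate, non-essential amino acids and gentamicin, 37 °C, 5% CO2. Seeded at 5 × 10³ cells/well, adhered 16 h, then given drug from 20 mM DMSO stock for 48 h continuously. Resazurin (25 μg/mL, 1 h, 37 °C) fluorescence read at ex 530/em 590 nm. IC50 taken from concentration–survival curve versus control wells, blank subtracted.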

Experiment [12] relates to PA-1. Nature of the experiment: Antiproliferative activity against human PA1 cells after 48 hrs by resazurin reduction test. It counts as functional, cell-based. The essentials:
as §2

For experiment [13], the target named is T1, Serine/threonine-protein kinase pim-1. The experiment is described as follows: Inhibition of human Pim1 using RSRHSSYPAGT as substrate.
Target sequence in this assay (P11309 whole entry): as the sequence (P11309 whole entry, looked up) above
Experiment [14] has as its system DU-145. Nature of the experiment: Antiproliferative activity against human DU145 cells after 48 hrs by resazurin reduction test. It counts as functional, cell-based. The essentials: as §2
Experiment [15] addresses T2, Serine/threonine-protein kinase pim-3. Nature of the experiment: Inhibition of human Pim3 using RSRHSSYPAGT as substrate.
In experiment [16] the test system is PC-3. The experiment is described as follows: Antiproliferative activity against human PC3 cells after 48 hrs by resazurin reduction test. It counts as functional, cell-based. The essentials: as §2

What is called IC50 is the concentration that inhibits the measured activity by half. A low value points to inhibition by little substance.

Chain of Serine/threonine-protein kinase pim-2 (Homo sapiens) (Q9P1W9 whole entry, looked up): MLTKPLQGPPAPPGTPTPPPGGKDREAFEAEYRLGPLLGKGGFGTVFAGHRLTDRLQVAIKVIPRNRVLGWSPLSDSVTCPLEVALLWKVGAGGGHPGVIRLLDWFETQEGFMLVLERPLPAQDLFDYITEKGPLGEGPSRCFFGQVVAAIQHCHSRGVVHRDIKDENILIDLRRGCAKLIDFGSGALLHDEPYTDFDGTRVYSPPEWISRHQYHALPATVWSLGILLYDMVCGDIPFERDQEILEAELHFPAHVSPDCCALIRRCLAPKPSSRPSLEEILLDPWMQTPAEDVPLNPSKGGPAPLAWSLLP

In the case of `Nc1cccc2[nH]c3c(cc(C(=O)O)c4cc[nH]c43)c12`, the “growth inhibition (GI)” value in [1], in experiment [3], in experiment [4] and in [6] was “inactive” each time. For the same molecule, the Activity was 103% in [2]; 103% in [5]; 87% in experiment [7]; 89% in experiment [8]; 101% in experiment [9]; 55% in [10].

Regarding `O=Cc1c[nH]c2c1ccc1c3ccccc3[nH]c12`, the IC50 in experiment [11] was 21 µM.

In the case of `COC(=O)c1cc2c3ccccc3[nH]c2c2[nH]ccc12`, the Activity in experiment [2] was 57%; in experiment [5], 47%; in experiment [7], 15%; in [8] it was 75%; in [9] it was 95%; in experiment [10] it was 24%. Moreover, the IC50 in experiment [12] (PA-1, 48 h) is 27 µM; in [13] it was 3 µM; in experiment [14] (DU-145, 48 h), over 50 µM; in experiment [15] it was 0.5 µM; in [11], 8 µM; in experiment [16] (PC-3, 48 h) it was 6 µM.

For `O=C(O)c1cc2c3ccccc3[nH]c2c2[nH]ccc12`, the “growth inhibition (GI)” value in [1], in [3], in experiment [4] and in [6] was “inactive” in each case. For the same molecule, the Activity was 90% in experiment [2]; 101% in experiment [5]; 70% in [7]; 93% in [8]; 100% in [9]; 65% in experiment [10].

In the case of `COC(=O)c1cc2c([nH]c3cccc(N)c32)c2[nH]ccc12`, the Activity in experiment [2] came out at 90%; in [5], 40%; in [7], 39%; in experiment [8], 77%; in experiment [9], 93%; in experiment [10], 16%. In addition, the “growth inhibition (GI)” value in experiment [12], in experiment [14] and in experiment [16] was “inactive” in each case. For the same molecule, half-maximal inhibition in [15] (IC50) was put at 0.41 µM.
